Six molecules from ChEMBL document CHEMBL4038331 (J Med Chem, 2017) can be followed below.

Molecules are shown by their SMILES. Calls of active or inactive are those of the source. No cut-off for these calls is given here.

Series [1] is described as follows: Antioxidant activity assessed as GO radical scavenging activity measured for 30 mins in absence of light. Format: functional. The gist of the method:
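Ethanolic GO• (5 mM stock) diluted to absorbance 1.00 ± 0.02 at 428 nm. Test solutions (5–75 μM in ethanol) were added in triplicate and read at 428 nm at room temperature. Inhibition was taken against an ethanol blank (100% radical).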

For series [2], the system named is Liver. The series can be described thus: Increase in oligomycin-inhibited respiration in rat liver mitochondria after 5 mins in presence of glutamate/malate. Format: functional. An outline of the steps:
(§1)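 Glutamate/malate (10/5 mM) or succinate (5 mM) was the substrate, with compound 2.5–10 μM for 5 min (state 2). ADP was added (125 nmol glutamate/malate; 75 nmol succinate), then oligomycin 2 μg/mL, then FCCP 1 μM. RCR and ADP/O were calculated. Seven experiments.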

In series [3] the test system is Liver. The series can be described thus: Antioxidant activity in rat liver mitochondria assessed as inhibition of FeSO4/H2O2-induced lipid peroxidation at 5 uM preincubated for 5 mins followed by FeSO4/H2O2 addition for 15 mins by TBARS-based fluorescence assay. Format: functional. The gist of the method: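 Rat liver mitochondria (2 mg protein/mL) in 100 mM KCl, 10 mM Tris-HCl pH 7.6 with glutamate/malate at 37 °C. After 5 min with compound (5 μM), 100 μM FeSO4/500 μM H2O2/5 mM ascorbate was added for 15 min. Butylated hydroxytoluene, perchloric acid and thiobarbituric acid were added, then heated 15 min at 100 °C. Read-out as % of control, three experiments.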

The nature of series [4]: Iron chelating activity in ammonium acetate buffer assessed as inhibition of [Fe(ferrozine)3]2+ formation at 100 uM at pH 6.7 measured after 10 mins by spectrophotometric analysis. An outline of the steps:
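Ferrozine assay in ammonium acetate buffer pH 6.7. Compound (100 μM) plus ammonium iron(II) sulfate (20 μM) for 10 min, read at 562 nm. Ferrozine was added, incubated 10 min at 37 °C, and re-read at 562 nm. The first reading was subtracted, with a DMSO blank and EDTA = 100%. Three experiments.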

Series [5] concerns Liver. As to the kind of experiment: Drug uptake in rat liver extra-mitochondria at 1 uM in presence of succinate/valinomycin by TPP+-based electrode assay. Format: ADME, tissue-based. An outline of the steps:
(§2)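 TPP+-selective electrode with rat liver mitochondria (0.5 mg/mL) in 120 mM KCl, 10 mM HEPES pH 7.2, 1 mM EGTA at 37 °C with rotenone 1.5 μM. Five 1 μM additions calibrated the electrode, then succinate 10 mM was added, then valinomycin 0.2 μg/mL. The accumulation ratio assumed a matrix volume of ~0.5 μL/mg with a binding correction.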

Series [6] in a line: Antioxidant activity assessed as ABTS radical scavenging activity measured each minute for 15 mins by spectrophotometric analysis. Format: functional. The gist of the method: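 ABTS•+ generated from 7 mM ABTS plus potassium persulfate, held 16 h dark at room temperature, then diluted in ethanol to absorbance 0.72 ± 0.02. Ethanolic test solutions (10–500 μM) were added to radical solution in triplicate. Inhibition was taken against an ethanol blank (100% radical), and IC50 was read from dose–response curves.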

Series [7] relates to Liver. As to the kind of experiment: Decrease in oxidative phosphorylation efficiency in rat liver mitochondria assessed as reduction in coupling between ATP systhesis and oxygen consumption after 5 mins in presence of glutamate/malate. Format: functional. An outline of the steps: as §1
Series [8] has as its system Liver. The series can be described thus: Ratio of drug level in rat liver intra-mitochondria to extra-mitochondria at 1 uM in presence of succinate/valinomycin by TPP+-based electrode assay. Format: ADME, tissue-based. The gist of the method: as §2
The subject of series [9] is Liver. As to the kind of experiment: Induction of ADP-stimulated respiration in rat liver mitochondria after 5 mins in presence of glutamate/malate. Type of series: functional. An outline of the steps: as §1
Series [10] in a line: Redox potential of compound in Ag/AgCl-NaCl containing phosphate buffer at 0.1 mM at pH 7.4 by cyclic voltammetric analysis. The gist of the method:
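Voltammetry used a glassy carbon working electrode, Pt counter and Ag/AgCl reference. Compound was at 0.1 mM final (10 mM ethanolic stock) in pH 7.4 potassium phosphate electrolyte.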

Series [11] concerns Liver. As to the kind of experiment: Induction of basal respiration in rat liver mitochondria measured 5 mins after ADP phosphorylation in presence of glutamate/malate. Format: functional. An outline of the steps:
as §1

The nature of series [12]: Antioxidant activity assessed as DPPH radical scavenging activity measured every minute for 45 mins. Type of series: functional. An outline of the steps: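 DPPH• ethanolic solution diluted to absorbance 0.72 ± 0.02 at 515 nm. Ethanolic test solutions (50–500 μM) were added in triplicate and read at 515 nm. Inhibition was taken against an ethanol blank (100% radical), and IC50 was read from dose–response curves.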

In series [13] the test system is Liver. The series can be described thus: Induction of ADP-stimulated respiration in rat liver mitochondria after 5 mins in presence of succinate. Format: functional. An outline of the steps:
as §1

In series [14] the test system is Liver. The series can be described thus: Drug uptake in rat liver intra-mitochondria at 1 uM in presence of succinate/valinomycin by TPP+-based electrode assay. Format: ADME, tissue-based. An outline of the steps: as §2
Series [15] deals with Liver. The series can be described thus: Induction of basal oxygen consumption under nonphosphorylative conditions in rat liver mitochondria after 5 mins in presence of succinate. Format: functional. An outline of the steps:
as §1

The test system of series [16] is Liver. The series can be described thus: Increase in oligomycin-inhibited respiration in rat liver mitochondria after 5 mins in presence of succinate. Format: functional. An outline of the steps: as §1
Series [17] deals with Liver. The series can be described thus: Induction of basal respiration in rat liver mitochondria measured 5 mins after ADP phosphorylation in presence of succinate. Type of series: functional. An outline of the steps:
as §1

Series [18] deals with Liver. As to the kind of experiment: Decrease in oxidative phosphorylation efficiency in rat liver mitochondria assessed as reduction in coupling between ATP systhesis and oxygen consumption after 5 mins in presence of succinate. Format: functional. The gist of the method: as §1
The nature of series [19]: Lipophilicity of compound in Ag/AgCl-NaCl containing PET membrane assessed as tranfer potential at pH 7. Type of series: physicochemical. The gist of the method:
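Transfer across a liquid–liquid interface on a microporous PET membrane, with 1,6-dichlorohexane organic phase containing BTPPATPBCl. A gelled 2 mM BTPPACl + 2 mM NaCl reference was used, with 10 mM Tris-HCl pH 7.0 aqueous electrolyte.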

Series [20] concerns Liver. As to the kind of experiment: Decrease in oxidative phosphorylation efficiency in rat liver mitochondria assessed as reduction in respiratory control ratio after 5 mins in presence of glutamate/malate. Type of series: functional. The gist of the method:
as §1

Series [21] relates to Liver. As to the kind of experiment: Induction of basal oxygen consumption under nonphosphorylative conditions in rat liver mitochondria after 5 mins in presence of glutamate/malate. Format: functional. An outline of the steps:
as §1

In series [22] the test system is Liver. As to the kind of experiment: Induction of membrane hyperpolarization in rat liver mitochondria assessed as change in repolarization potential at 2.5 uM. Format: functional. An outline of the steps: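 Safranine (5 μM) fluorescence (ex 495/em 586 nm) at 25 °C. Rat liver mitochondria (0.5 mg/2 mL) were in 200 mM sucrose, 1 mM KH2PO4, 10 mM Tris pH 7.4, 10 μM EGTA with glutamate/malate or succinate, after 5 min with 2.5–10 μM. ADP 25 nmol depolarised, then FCCP 1 μM was added. A valinomycin calibration in K+-free medium was used, five experiments.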

Series [23] can be described thus: Induction of mPTP in energized rat liver mitochondria at 2.5 to 10 uM after 5 mins in presence of succinate by spectrophotometric analysis.
The species entered for a further series is Rattus norvegicus. As to the kind of experiment: Inhibition of mPTP in energized rat liver mitochondria at 2.5 to 10 uM after 5 mins in presence of succinate by spectrophotometric analysis.
Series [24] concerns Liver. The series can be described thus: Antioxidant activity in rat liver mitochondria assessed as inhibition of ADP/FeSO4-induced lipid peroxidation at 5 uM preincubated for 5 mins followed by ADP/FeSO4 addition. Format: functional. The gist of the method: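 Rat liver mitochondria (2 mg) in 100 mM KCl, 10 mM Tris-HCl pH 7.6, with glutamate/malate (5/2.5 mM) at 37 °C. After 5 min with compound (5 μM), peroxidation was started with ADP/0.1 mM FeSO4. The lag phase of O2 consumption was measured by Clark electrode and expressed as % of control. Six experiments.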

For the molecule `CS(=O)(=O)[O-].O=C(/C=C/c1ccc(O)c(O)c1)NCCCCCC[P+](c1ccccc1)(c1ccccc1)c1ccccc1`, the concentration for half-maximal inhibition (IC50) in [1] was determined as 4.1 µM; in [6] it was 30.5 µM; in [12], 29.5 µM. The Activity entry with Liver [2] is “Dose-dependent effect”; in the series with Liver [7], “Dose-dependent effect”; in the series on Liver [9], “Dose-dependent effect”; in series [10] it was 0.164 V; in the series with Liver [11], “Dose-dependent effect”; with Liver [13], “Dose-dependent effect”. In addition, the Activity result in the series with Liver [15] was “Dose-dependent effect”; with Liver [16], “Dose-dependent effect”; with Liver [17], “Dose-dependent effect”; in the series on Liver [18], “Dose-dependent effect”; in series [19], 0.396 V; with Liver [20], “Dose-dependent effect”. In addition, the Activity result in the series with Liver [21] is “Dose-dependent effect”. Further, the inhibition result (in the series with Liver [3]; in series [4]) was “Active” throughout. Moreover, the Drug uptake was determined as 1.8 µM in the series with Liver [5] and 2.5 mM with Liver [14]. The Ratio in the series with Liver [8] is 2500.

`O=C(O)/C=C/c1ccc(O)c(O)c1` [CAFFEIC ACID]: the values for the IC50 in series [1], in series [6] and in series [12] were 3.4 µM, 17.9 µM and 18.1 µM, respectively. In series [10], this molecule registered an Activity of 0.168 V.

As to `CS(=O)(=O)[O-].O=C(/C=C/c1ccc(O)c(O)c1)NCCCCCCCC[P+](c1ccccc1)(c1ccccc1)c1ccccc1`, the figures for the IC50 in series [1], in [6] and in series [12] were 2.8 µM, 27.9 µM and 28 µM, respectively. The Activity entry with Liver [2] was “Dose-dependent effect”; in the series with Liver [7] it was “Dose-dependent effect”; in the series with Liver [9], “Dose-dependent effect”; in series [10], 0.17 V; with Liver [11], “Dose-dependent effect”; with Liver [13], “Dose-dependent effect”. Moreover, the Activity was 10 mV with Liver [22]; “Dose-dependent effect” in the series on Liver [15]; “Dose-dependent effect” in the series with Liver [16]; “Non-Toxic” in series [23]; “Dose-dependent effect” in the series with Liver [17]; “Dose-dependent effect” in the series on Liver [18]. In addition, the Activity in [19] was 0.345 V; with Liver [20] it was “Dose-dependent effect”; in the series with Liver [21], “Dose-dependent effect”. Besides, the Drug uptake turned out to be 1.2 µM in the series on Liver [5] and 5.7 mM with Liver [14]. In the series with Liver [8], the Ratio is listed as 5100. For the same molecule, the inhibition result in the series filed under Rattus norvegicus is “Active”.

Regarding `CS(=O)(=O)[O-].O=C(/C=C/c1ccc(O)c(O)c1)NCC[P+](c1ccccc1)(c1ccccc1)c1ccccc1`, the IC50 is 4.5 µM in series [1], 33.3 µM in [6] and 35.4 µM in series [12]. Moreover, the Activity entry with Liver [2] was “Dose-dependent effect”; in the series on Liver [7], “Dose-dependent effect”; with Liver [9], “Dose-dependent effect”; in series [10] it was 0.166 V; in the series on Liver [11] it was “Dose-dependent effect”; in the series with Liver [13], “Dose-dependent effect”. Besides, the Activity result was “Dose-dependent effect” in the series with Liver [15]; “Dose-dependent effect” with Liver [16]; “Dose-dependent effect” in the series with Liver [17]; “Dose-dependent effect” in the series with Liver [18]; 0.572 V in series [19]; “Dose-dependent effect” in the series with Liver [20]. Besides, the Drug uptake in the series with Liver [5] came out at 3.7 µM; in the series with Liver [14], 1.5 mM. Moreover, in the series with Liver [8], the Ratio was 600. The inhibition result with Liver [24] was “Active”.

Regarding `O=C(O)CN(CCN(CC(=O)O)CC(=O)O)CC(=O)O`, the inhibition result in series [4] was “Active”.

With `CS(=O)(=O)[O-].O=C(/C=C/c1cc(O)c(O)c(O)c1)NCCCCCCCC[P+](c1ccccc1)(c1ccccc1)c1ccccc1`, the 50% inhibitory concentration (IC50) in [1] stood at 2.3 µM; in [6], 8.7 µM; in series [12], 14.7 µM. In addition, the Activity entry was “Dose-dependent effect” with Liver [2]; “Dose-dependent effect” with Liver [7]; “Dose-dependent effect” in the series on Liver [9]; 0.046 V in series [10]; “Dose-dependent effect” with Liver [11]; “Dose-dependent effect” in the series on Liver [13]. Further, the Activity in the series on Liver [22] was 25 mV; in the series with Liver [15], “Dose-dependent effect”; in the series on Liver [16] it was “Dose-dependent effect”; in series [23], “Non-Toxic”; with Liver [17], “Dose-dependent effect”; in the series with Liver [18] it was “Dose-dependent effect”. Besides, the Activity is 0.423 V in series [19], “Dose-dependent effect” in the series on Liver [20] and “Dose-dependent effect” in the series with Liver [21]. Moreover, the Drug uptake with Liver [5] worked out at 1 µM; in the series on Liver [14], 4.5 mM. The Ratio with Liver [8] was determined as 3900. Further, the inhibition entry in the series filed under Rattus norvegicus and in the series with Liver [24] was “Active” in each case.
